Legend:
[1] = biological target: T1, rat IDE (Rattus norvegicus, UniProt P35559); format: biochemical; conditions: 100 µM compound; a-factor–based substrate 50 µM; 0.1 M KPi pH 7.6; relative to DMSO-treated control = 100%
T1 sequence (P35559 1-1019): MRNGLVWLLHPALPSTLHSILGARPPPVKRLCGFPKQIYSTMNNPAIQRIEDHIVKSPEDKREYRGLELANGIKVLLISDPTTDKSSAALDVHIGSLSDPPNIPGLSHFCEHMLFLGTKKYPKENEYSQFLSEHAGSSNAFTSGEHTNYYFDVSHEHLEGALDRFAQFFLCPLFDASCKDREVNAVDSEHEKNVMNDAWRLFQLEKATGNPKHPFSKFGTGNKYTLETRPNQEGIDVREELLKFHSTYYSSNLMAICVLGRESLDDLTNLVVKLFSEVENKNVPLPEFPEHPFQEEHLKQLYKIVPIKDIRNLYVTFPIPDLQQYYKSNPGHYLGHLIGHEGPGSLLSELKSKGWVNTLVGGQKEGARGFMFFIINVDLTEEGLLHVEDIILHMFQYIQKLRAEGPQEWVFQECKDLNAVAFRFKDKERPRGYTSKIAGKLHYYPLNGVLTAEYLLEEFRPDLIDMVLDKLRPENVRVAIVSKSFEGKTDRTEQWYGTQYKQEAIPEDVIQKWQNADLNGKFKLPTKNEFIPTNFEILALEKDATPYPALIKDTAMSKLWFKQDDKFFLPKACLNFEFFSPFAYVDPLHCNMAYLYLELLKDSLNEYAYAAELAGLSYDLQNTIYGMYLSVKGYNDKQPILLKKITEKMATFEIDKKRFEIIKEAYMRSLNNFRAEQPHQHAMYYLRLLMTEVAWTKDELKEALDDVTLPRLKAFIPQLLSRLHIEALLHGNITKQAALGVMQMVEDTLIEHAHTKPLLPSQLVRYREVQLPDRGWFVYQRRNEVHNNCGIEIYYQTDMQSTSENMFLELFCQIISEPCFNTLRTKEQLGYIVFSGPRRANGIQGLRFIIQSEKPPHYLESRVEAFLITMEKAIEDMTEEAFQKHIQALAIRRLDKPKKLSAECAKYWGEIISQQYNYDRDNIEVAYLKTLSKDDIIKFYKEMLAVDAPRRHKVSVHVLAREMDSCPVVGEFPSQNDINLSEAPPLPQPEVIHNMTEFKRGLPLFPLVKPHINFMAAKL
Outline: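 Then mixed 1:1 with substrate. Fluorescence was followed for 60 min, and rates were taken from the 15–30 min window. Activity was normalized by the trypsin/pronase approach.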

[2] = tested on: pronase E; assay: Target specificity: pronase E activity with a-factor–based peptide; format: biochemical; conditions: 100 µM compound; relative to DMSO control = 100%
Outline: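 Single-dose specificity assay with a-factor–based fluorogenic peptide (50 µM) in 0.1 M KPi pH 7.6. Ste23p was used at 10 µg/mL and 30 °C; trypsin and pronase E at 0.5 µg/mL each under the 37 °C HTS conditions. Enzymes were preincubated 10 min with 100 µM compound. Triplicate rates were normalized by trypsin/pronase full digestion and given relative to DMSO control (100%).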

[3] = biological target: T2, yeast Rce1p (Saccharomyces cerevisiae, UniProt Q03530); assay: Target specificity: Rce1p activity; format: biochemical; conditions: 100 µM compound; relative to DMSO control = 100%
T2 sequence (Q03530 1-315): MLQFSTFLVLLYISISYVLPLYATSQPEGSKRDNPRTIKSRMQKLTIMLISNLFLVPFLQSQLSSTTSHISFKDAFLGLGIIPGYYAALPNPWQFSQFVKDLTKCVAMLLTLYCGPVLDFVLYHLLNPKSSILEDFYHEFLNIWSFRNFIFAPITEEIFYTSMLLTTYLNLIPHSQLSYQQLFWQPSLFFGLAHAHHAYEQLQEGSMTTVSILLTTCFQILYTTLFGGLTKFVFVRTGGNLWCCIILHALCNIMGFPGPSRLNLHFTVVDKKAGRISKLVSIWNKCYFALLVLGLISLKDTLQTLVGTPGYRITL
Outline: (§1)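 Yeast-derived microsomes (250 µg/mL) enriched for Rce1p or Ste24p were preincubated 10 min with 100 µM compound. They were assayed with an internally quenched fluorogenic farnesylated K-Ras C-terminus–based peptide, read at 320/420 nm ex/em. Rates were in triplicate, normalized by trypsin/pronase complete digestion, and expressed relative to DMSO control (100%).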

[4] = biological target: T3, yeast Ste24p (Saccharomyces cerevisiae, UniProt P47154); assay: Target specificity: Ste24p activity; format: biochemical; conditions: 100 µM compound; relative to DMSO control = 100%
T3 sequence (P47154 1-453): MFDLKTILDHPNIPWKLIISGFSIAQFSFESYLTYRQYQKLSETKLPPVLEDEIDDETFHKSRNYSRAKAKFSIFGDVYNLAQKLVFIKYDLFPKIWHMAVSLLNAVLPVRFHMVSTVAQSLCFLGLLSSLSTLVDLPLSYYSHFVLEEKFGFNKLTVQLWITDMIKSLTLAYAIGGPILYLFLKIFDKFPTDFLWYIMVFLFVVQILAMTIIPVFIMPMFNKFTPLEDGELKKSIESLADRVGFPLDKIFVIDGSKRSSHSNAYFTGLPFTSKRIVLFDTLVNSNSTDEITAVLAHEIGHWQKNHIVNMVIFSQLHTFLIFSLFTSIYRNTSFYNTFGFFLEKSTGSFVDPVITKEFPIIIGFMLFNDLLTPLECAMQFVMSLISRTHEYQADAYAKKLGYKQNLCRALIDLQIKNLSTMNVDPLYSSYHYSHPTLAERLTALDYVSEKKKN
Outline: as §1

[5] = biological target: T1, rat IDE; assay: Dose-response of rat IDE activation; format: biochemical; conditions: for dose-response profile: rat IDE activation, a-factor–based substrate
Outline: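 Rat IDE (10 µg/mL) in 0.1 M KPi pH 7.6 was preincubated 10 min at 37 °C with activator (up to 1 mM), then mixed 1:1 with a-factor–based fluorogenic substrate (50 µM final). Fluorescence (320 ex) was read over 60 min and rate taken from the 15–30 min window. Baseline was subtracted and rates normalized to trypsin/pronase E full digestion. AC50 came from best-fit curves, or [Max]50 where the curve was not sigmoidal.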

[6] = biological target: T1, rat IDE; assay: Insulin competition with a-factor–based substrate on rat IDE; format: biochemical; conditions: 100 µM compound; […] (IC50) insulin; 0.1 M KPi
[7] = biological target: T1, rat IDE; assay: a-Factor production bioassay; format: cell-based; conditions: 72 h, relative to DMSO-treated control
[8] = biological target: T1, rat IDE; assay: Native PAGE mobility shift of rat IDE; format: binding; conditions: 100 µM compound; 60 min at 37 °C
Outline: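 Rat IDE was preincubated 60 min at 37 °C with compound (100 µM) or ATP (3 mM). It was mixed 1:1 with 2× native sample buffer (0.6 M Tris-HCl pH 6.8, 20% glycerol, bromophenol blue), run on 10% native PAGE at 4 °C and silver-stained.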

Compound | % Activity IDE [1] | % Activity Pronase [2] | % Activity Rce1p [3] | % Activity Ste24p [4] | Saturation of activation ([5]; highest concentration tested 1 mM) | dose-response profile [5] | ability to stimulate IDE activity in presence of insulin [6] | IDE-mediated a-factor production in vivo ([7]; 100 µM compound) | native PAGE mobility shift of IDE [8] | IDE-mediated a-factor production in vivo ([7]; 12.5 µM compound) | IDE-mediated a-factor production in vivo ([7]; 50 µM compound) | IDE-mediated a-factor production in vivo ([7]; 25 µM compound)
O=S(=O)(O)CCCc1cccc2ccccc12 [Compound 1] | 195.4 ± 12.2% | 100.9 ± 0.1% | 89.7 ± 3.8% | 97.2 ± 12.7% | not achieved | classic sigmoidal dose-responses | retained their ability to stimulate IDE activity | – | – | – | – | –
Cn1ncc2c(NCCc3ccccc3)nc(Cl)nc21 [Compound 2] | 170.3 ± 16.0% | 89.2 ± 0.6% | 83.2 ± 3.4% | 93.0 ± 6.8% | – | classic sigmoidal dose-responses | – | reduced the yield of a-factor produced | – | – | – | –
O=S(=O)(O)c1cc(O)c2c(O)c(N=Nc3cccc4ccccc34)c(S(=O)(=O)O)cc2c1 [Compound 3] | 356.0 ± 16.0% | 103.8 ± 0.1% | – | – | – | inverted bell-shaped activation curve | retained their ability to stimulate IDE activity | enhanced a-factor production in vivo | did not reveal a mobility shift | – | – | –
Nc1nc(SCc2ccccc2Cl)cc(C(=O)O)n1 [Compound 5] | 263.5 ± 1.0% | – | 101.2 ± 11.0% | 131.4 ± 18.8% | – | inverted bell-shaped activation curve | retained their ability to stimulate IDE activity | – | – | enhanced a-factor production in vivo | – | –
O=C(CCN1CC2CCC(CC2)C1)c1cccs1 [Compound 6] | 230.7 ± 13.5% | 104.4 ± 0.0% | 90.1 ± 1.0% | 98.6 ± 9.9% | – | classic sigmoidal dose-responses | – | – | noticeable shift | – | enhanced a-factor production in vivo | –
O=C(O)c1ccc(Oc2nc3ccccc3s2)cc1 [Compound 7] | 186.6 ± 7.4% | 104.3 ± 0.9% | 89.6 ± 2.4% | 92.8 ± 13.1% | – | classic sigmoidal dose-responses | retained their ability to stimulate IDE activity | reduced the yield of a-factor produced | – | – | – | –
O=[N+]([O-])/C=C/c1cc2ccccc2[nH]1 [Compound 8] | 195.0 ± 14.0% | 93.3 ± 1.8% | – | 89.2 ± 10.7% | – | inverted bell-shaped activation curve | – | – | noticeable shift | – | – | enhanced a-factor production in vivo

From publication PMC5901702 (Journal of biomolecular screening, 2012)
